# Laboratory results taken from ChEMBL document CHEMBL1159121, “Synthesis, in vitro structure-activity relationship, and in vivo studies of 2-arylthiazolidine-4-carboxylic acid amides as anticancer agents” (Bioorg Med Chem, 2010).
# Experiments:
# [1] = Cytotoxicity against human fibroblasts after 48 hrs by SRB assay; assay type: cell-based; conditions: Fibroblast
# Summary of the method: (§1)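 Melanoma lines and control fibroblasts grown at 37 °C, 5% CO2, then exposed to a wide concentration range for 48 h in round-bottom 96-well plates. Fixed with 10% TCA, stained with SRB, protein read at 560 nm. IC50 (50% growth inhibition versus untreated) obtained by nonlinear regression.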
# [2] = Antiproliferative activity against human WM164 cells after 48 hrs by SRB assay; assay type: functional, cell-based; conditions: WM164, 48 h; summary of the method: as §1
# A-375 = test: Antiproliferative activity against human A375 cells after 48 hrs by SRB assay; assay type: functional, cell-based; conditions: A-375, 48 h; summary of the method: as §1
# DU-145 = test: Antiproliferative activity against human DU145 cells after 96 hrs by SRB assay; assay type: functional, cell-based; conditions: DU-145, 96 h
# Summary of the method: (§2)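 Prostate lines in RPMI1640/10% FBS; RH7777 in DMEM/10% FBS. Cells TCA-fixed, stained with 0.4% SRB, absorbance read at 540 nm. IC50 from nonlinear regression of % survival against concentration.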
# LNCaP = test: Antiproliferative activity against human LNCAP cells after 96 hrs by SRB assay; assay type: functional, cell-based; summary of the method: as §2
# PPC-1 = test: Antiproliferative activity against human PPC1 cells after 96 hrs by SRB assay; assay type: functional, cell-based; conditions: PPC-1, 96 h; summary of the method: as §2
# RH7777 [3] = test: Selectivity ratio of IC50 for rat RH7777 cells to IC50 for human prostate cancer cells
# Summary of the method: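 Ratio of RH7777 IC50 to the mean IC50 over four prostate lines (DU 145, PC-3, LNCaP, PPC-1). Prostate lines grown in RPMI1640/10% FBS and RH7777 in DMEM/10% FBS. Read by SRB (0.4%) at 540 nm; IC50 by nonlinear regression.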
# RH7777 [4] = test: Cytotoxicity against rat RH7777 cells after 96 hrs by SRB assay; assay type: cell-based; conditions: RH7777, 96 h; summary of the method: as §2
# PC-3 = test: Antiproliferative activity against human PC3 cells after 96 hrs by SRB assay; assay type: functional, cell-based; conditions: PC-3, 96 h
# [5] = Antiproliferative activity against mouse B16-F1 cells after 48 hrs by SRB assay; assay type: functional, cell-based; conditions: B16-F1, 48 h; summary of the method: as §1
# [6] = Selectivity ratio of IC50 for human fibroblasts to IC50 for human melanoma cells; assay type: ADME; conditions: human fibroblasts and human melanoma cells, read-out: Ratio IC50
Structure (SMILES),IC50 [1],IC50 [2],IC50 (A-375),IC50 (DU-145),IC50 (LNCaP),IC50 (PPC-1),Ratio IC50 (RH7777 [3]),IC50 (RH7777 [4]),IC50 (PC-3),IC50 [5],selectivity ratio [6]
CCCCCCCCCCCCCCCCNC(=O)[C@@H](N)CSC,61200 nM,14400 nM,12900 nM,–,–,–,–,–,–,–,–
CCCCCCCCCCCCCCCCNC(=O)[C@H](CSC)NCc1ccc(NC(C)=O)cc1,> 100000 nM,145000 nM,108000 nM,–,–,–,–,–,–,–,–
CCCCCCCCCCCCCCCCNC(=O)[C@@H](N)CSCc1ccccc1,16400 nM,12800 nM,15100 nM,–,–,–,–,–,–,–,–
CCCCCCCCCCCCCCCCNC(=O)CNCc1ccc(NC(C)=O)cc1,24000 nM,10200 nM,11900 nM,–,–,–,–,–,–,–,–
CCCCCCCCCCCCNC(=O)[C@@H]1CSC(c2ccc(N)cc2)N1 (mixture of isomers),–,–,–,2400 nM,2000 nM,1200 nM,3.4,7300 nM,2900 nM,–,–
CCCCCCCCCCCCCCNC(=O)[C@H]1CSC(c2cc(OC)c(OC)c(OC)c2)N1 (mixture of isomers),–,–,–,2100 nM,1900 nM,700 nM,–,5800 nM,2900 nM,–,–
CCCCCCCCCCCCCCCCNC(=O)[C@@H]1CSC(c2ccccc2)N1 (mixture of isomers),2200 nM,700 nM,–,–,–,–,–,–,–,–,–
CCCCCCCCCCNC(=O)[C@@H]1CSC(c2cc(OC)c(OC)c(OC)c2)N1 (mixture of isomers),–,–,–,4100 nM,2200 nM,2100 nM,–,6000 nM,4400 nM,–,–
CCCCCCCCCCCCNC(=O)[C@@H]1CSC(c2cc(OC)c(OC)c(OC)c2)N1 (mixture of isomers),–,–,–,2800 nM,1400 nM,1000 nM,–,6500 nM,2900 nM,–,–
CCCCCCCCCCCCCCNC(=O)[C@@H]1CSC(c2cc(OC)c(OC)c(OC)c2)N1 (mixture of isomers),–,–,–,2200 nM,2000 nM,600 nM,–,6100 nM,2600 nM,–,–
CCCCCCCCNC(=O)[C@@H]1CSC(c2cc(OC)c(OC)c(OC)c2)N1 (mixture of isomers),–,–,–,17300 nM,2700 nM,14000 nM,–,> 20000 nM,> 20000 nM,–,–
CCCCCCCCCCCCCCCCNC(=O)[C@@H]1CSC(c2ccc(N)cc2)N1 (mixture of isomers),–,–,–,2600 nM,1500 nM,600 nM,5.3,9400 nM,2400 nM,–,–
CCCCCCCCCCCCCCCCCCN(C)C(=O)[C@@H]1CSC(c2ccc(NC(C)=O)cc2)N1 (mixture of isomers),> 100000 nM,10700 nM,20600 nM,3900 nM,1800 nM,800 nM,3.6,9200 nM,3700 nM,18900 nM,–
CC(=O)Nc1ccc(C2N[C@H](C(=O)NC34CC5CC(CC(C5)C3)C4)CS2)cc1 (mixture of isomers),> 100000 nM,128000 nM,138000 nM,> 20000 nM,5700 nM,> 20000 nM,–,> 20000 nM,> 20000 nM,96500 nM,–
CCCCCCCCC/C=C\CCCCCCCNC(=O)[C@@H]1CSC(c2ccc(OC)c(OC)c2)N1 (mixture of isomers),18300 nM,1200 nM,1600 nM,2000 nM,1300 nM,600 nM,6.2,10000 nM,2600 nM,3300 nM,9
CCCCCCCCCCCCCCCCNC(=O)[C@@H]1CSC(c2cccc(NC(C)=O)c2)N1 (mixture of isomers),6300 nM,1100 nM,1500 nM,2300 nM,1400 nM,500 nM,3.4,4900 nM,1600 nM,2200 nM,3.9

Structure (SMILES),IC50 [1],IC50 [2],IC50 (A-375),IC50 (DU-145),IC50 (LNCaP),IC50 (PPC-1),Ratio IC50 (RH7777 [3]),IC50 (RH7777 [4]),IC50 (PC-3),IC50 [5],selectivity ratio [6]
CCCCCCCCC/C=C/CCCCCCCNC(=O)[C@@H]1CSC(c2cc(OC)c(OC)c(OC)c2)N1 (mixture of isomers),4000 nM,1100 nM,1800 nM,900 nM,600 nM,300 nM,9.1,6800 nM,1200 nM,3200 nM,2
CCCCCCCCCCCCCCCCNC(=O)[C@@H]1CSC(c2ccc(NS(C)(=O)=O)cc2)N1 (mixture of isomers),> 100000 nM,18600 nM,50600 nM,> 20000 nM,4800 nM,1100 nM,–,> 20000 nM,> 20000 nM,114000 nM,–
CCCCCCCCCCCCCCCCNC(=O)[C@@H]1CSC(c2ccc(NC(N)=O)cc2)N1 (mixture of isomers),7200 nM,1700 nM,3600 nM,3200 nM,1800 nM,500 nM,3.4,6700 nM,2500 nM,–,1.8
CCCCCCCCCCCCCCCCNC(=O)[C@@H]1CSC(c2cccc(OC)c2)N1 (mixture of isomers),2500 nM,1200 nM,1800 nM,1100 nM,500 nM,200 nM,5.1,3600 nM,1000 nM,3000 nM,1.3
CCCCCCCCCCCCCCCCNC(=O)[C@@H]1CSC(c2ccc(OC)cc2)N1 (mixture of isomers),–,1000 nM,1500 nM,2200 nM,1100 nM,400 nM,5.3,8400 nM,2700 nM,2300 nM,5.1
CC(=O)Nc1ccc(C2N[C@H](C(=O)NC3C4CC5CC(C4)CC3C5)CS2)cc1 (mixture of isomers),> 100000 nM,64400 nM,66000 nM,> 20000 nM,9700 nM,> 20000 nM,–,> 20000 nM,> 20000 nM,108000 nM,–
CC(=O)Nc1ccc(C2N[C@H](C(=O)Nc3ccc4c(c3)Cc3ccccc3-4)CS2)cc1 (mixture of isomers),–,–,–,–,–,–,–,–,–,–,11.3
CCCCCC/C=C\CCCCCCCCNC(=O)[C@@H]1CSC(c2ccc(NC(C)=O)cc2)N1 (mixture of isomers),14000 nM,2000 nM,1900 nM,2400 nM,1800 nM,1100 nM,3.9,7600 nM,2500 nM,2100 nM,7
CCCCCCCCC#CCCCCCCCCCNC(=O)[C@@H]1CSC(c2ccc(NC(C)=O)cc2)N1 (mixture of isomers),7000 nM,1300 nM,2700 nM,1800 nM,2000 nM,700 nM,4,6600 nM,2100 nM,1600 nM,3.8
CCCCCCCCCCCCCCCCOC(=O)[C@@H]1CSC(c2ccc(NC(C)=O)cc2)N1 (mixture of isomers),> 100000 nM,18500 nM,28000 nM,> 20000 nM,> 20000 nM,> 20000 nM,–,> 20000 nM,> 20000 nM,41900 nM,–
CCCCCCCCC/C=C\CCCCCCCNC(=O)[C@@H]1CSC(c2cc(OC)c(OC)c(OC)c2)N1 (mixture of isomers),4800 nM,1300 nM,2400 nM,1200 nM,700 nM,500 nM,8.6,8400 nM,1500 nM,4700 nM,1.7
CCCCCCCCC/C=C/CCCCCCCNC(=O)[C@@H]1CSC(c2ccccc2)N1 (mixture of isomers),12400 nM,–,5300 nM,1500 nM,1400 nM,600 nM,6.5,8900 nM,2100 nM,10100 nM,2.1
CC(=O)Nc1ccc(C2N[C@H](C(=O)Nc3nc4ccccc4s3)CS2)cc1 (mixture of isomers),> 100000 nM,> 100000 nM,45900 nM,> 20000 nM,> 20000 nM,> 20000 nM,–,> 20000 nM,> 20000 nM,55300 nM,–
CN(C)/N=N/c1[nH]cnc1C(N)=O [DACARBAZINE],> 100000 nM,> 100000 nM,> 100000 nM,–,–,–,–,–,–,> 100000 nM,–
CNC(=O)c1cc(Oc2ccc(NC(=O)Nc3ccc(Cl)c(C(F)(F)F)c3)cc2)ccn1 [SORAFENIB],–,5000 nM,–,–,–,–,–,–,–,4900 nM,3
